Assay results taken from ChEMBL document CHEMBL1133723, “Developing a dynamic pharmacophore model for HIV-1 integrase” (J Med Chem, 2000).
Where a SMILES comes first, the peptide text is derived from it. The star is where a group is joined. pNA = O=[N+]([O-])c1ccc(N*)cc1; Boc = CC(C)(C)OC(=O)*; Bn = c1ccc(C*)cc1

Experiments:
[1] = target: Human immunodeficiency virus type 1 integrase (Human immunodeficiency virus 1) (UniProt Q7ZJM1); assay: Inhibitory activity against HIV-1 integrase at 25 uM
Outline: (§1)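 Integration reaction with HIV-1 integrase, run as in an earlier published method except for the detection step. The integration product was detected with digoxygenin-labelled oligonucleotides and an anti-digoxygenin antibody conjugated to horseradish peroxidase. Compounds were tested at 1 mM, 200 µM and 25 µM.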

[2] = target: Human immunodeficiency virus type 1 integrase (Human immunodeficiency virus 1) (UniProt Q7ZJM1); assay: Inhibitory activity against HIV-1 integrase at 1 mM; outline: as §1
[3] = target: Human immunodeficiency virus type 1 integrase (Human immunodeficiency virus 1) (UniProt Q7ZJM1); assay: Inhibitory activity against HIV-1 integrase at 200 uM; outline: as §1
[4] = target: Human immunodeficiency virus type 1 integrase (Human immunodeficiency virus 1) (UniProt Q7ZJM1); assay: Inhibition against HIV-1 integrase at 25 uM; outline: as §1
[5] = target: Human immunodeficiency virus type 1 integrase (Human immunodeficiency virus 1) (UniProt Q7ZJM1); settings: at 1 mM
[6] = target: Human immunodeficiency virus type 1 integrase (Human immunodeficiency virus 1) (UniProt Q7ZJM1); settings: at 200 µM
[7] = target: T1, Human immunodeficiency virus type 1 integrase (Human immunodeficiency virus 1, UniProt Q7ZJM1)
[8] = target: T1, Human immunodeficiency virus type 1 integrase; remark: listed apart in the source

| Structure (SMILES) | inhibition [5] | inhibition [6] | IC50 [7] | further results |
| --- | --- | --- | --- | --- |
| Nc1nc(=O)c2c([nH]1)NCC(CNc1ccc(C(=O)N[C@@H](CCC(=O)O)C(=O)O)cc1)=N2 |  |  |  | inhibition [1]: < 50%; inhibition [2]: > 50%; inhibition [3]: > 50% |
| O=C(NCNC(=O)NC1C(=O)NC(=O)N1CO)NC1C(=O)NC(=O)N1CO (stereo unspecified) | > 50% | < 50% |  | inhibition [4]: < 50% |
| CCC1C/C(=N\NC(N)=O)C(NNC(N)=O)C(C)C1 (stereo unspecified) | < 50% | < 50% |  |  |
| O=C[C@H](O)[C@@H](O)C(O[C@@H]1O[C@H](CO)[C@H](O)[C@H](O)[C@H]1O)[C@H](O)CO (stereo partly specified) | < 50% | < 50% |  |  |
| O=C(NCCCCCCNC(=O)NNc1ccccc1)NNc1ccccc1 | < 50% | < 50% |  |  |
| CC(C)(C)OC(=O)N[C@@H](COCc1ccccc1)C(=O)NCC(=O)N[C@@H](CCCN=C(N)N)C(=O)Nc1ccc([N+](=O)[O-])cc1 (Boc-Ser(Bn)-Gly-Arg-pNA) | > 50% | < 50% |  | inhibition [4]: < 50% |
| O=C(/C=C/c1ccc(O)c(O)c1)O[C@H]1[C@H](O)C[C@](O)(C(=O)O)C[C@H]1OC(=O)/C=C/c1ccc(O)c(O)c1 (stereo in doubt; form 1) |  |  | 0.79 µM | IC50 [8]: 0.54 µM |
| OCC(CO)(CO)NCCCNC(CO)(CO)CO |  |  |  | inhibition [2]: < 50%; inhibition [3]: < 50% |
| N/N=C(\S)Nc1ccc(N/C(S)=N/N)cc1 | > 50% | < 50% |  | inhibition [4]: < 50% |
| O=c1c(O)c(-c2ccc(O)c(O)c2)oc2cc(O)c(O)c(O)c12 [QUERCETAGETIN] |  |  | 1.3 µM | IC50 [8]: 0.6 µM |
| NC(=O)c1ccccc1NC(=O)Nc1cc(NC(=O)Nc2ccccc2C(N)=O)c(Br)cc1Br | > 50% | > 50% |  | inhibition [4]: < 50% |
| N[C@H]1[C@@H](OP(=O)(O)O)O[C@H](CO)[C@H](O)[C@@H]1O |  |  |  | inhibition [2]: < 50%; inhibition [3]: < 50% |
| N#C/C(=C\c1ccc(O)c(O)c1)C(=O)NCCCNC(=O)/C(C#N)=C/c1ccc(O)c(O)c1 |  |  | 10 µM | IC50 [8]: 3 µM |
| OC[C@@H](O)[C@@H](O)[C@H](O)c1cnc([C@@H](O)[C@H](O)[C@H](O)CO)cn1 |  |  |  | inhibition [2]: < 50%; inhibition [3]: < 50% |
| CC(=O)NC1=C(O)C[C@@](O)(C(=O)O)O[C@H]1[C@@H](O)[C@H](O)CO |  |  |  | inhibition [2]: < 50%; inhibition [3]: < 50% |
| NC[C@@H](O)c1ccc(OC(=O)[C@H](O)[C@@H](O)C(=O)O)c(OC(=O)[C@H](O)[C@@H](O)C(=O)O)c1 | > 50% | < 50% |  | inhibition [4]: < 50% |
| O=P(O)(O)O[C@H]1O[C@H](CO)[C@@H](O)[C@H](O)[C@@H]1O |  |  |  | inhibition [2]: < 50%; inhibition [3]: < 50% |
| CCCNC(=O)NNC(=O)c1ccccc1NC(=O)NCCC | < 50% | < 50% |  |  |
| O=C1c2ccc(O)c(O)c2C(=O)c2c(O)ccc(O)c21 [QUINALIZARIN] |  |  | 4 µM | IC50 [8]: 1 µM |
| O=C(/C=C/c1ccc(O)c(O)c1)O[C@H]1[C@H](O)C[C@](O)(C(=O)O)C[C@H]1OC(=O)/C=C/c1ccc(O)c(O)c1 (stereo in doubt; form 2) |  |  | 0.25 µM | IC50 [8]: 0.46 µM |
| O=C(/C=C\c1ccc(O)c(O)c1)OC1CC(OC(=O)/C=C\c2ccc(O)c(O)c2)(C(=O)O)CC(O)C1O (stereo unspecified) |  |  | 0.68 µM | IC50 [8]: 1.08 µM |
| O=c1oc2c(O)c(O)cc3c(=O)oc4c(O)c(O)cc1c4c23 [ELLAGIC ACID] |  |  | 5.1 µM |  |
| NNC(=O)C(O)C(O)C(O)C(O)CO (stereo unspecified) | > 50% | < 50% |  | inhibition [4]: < 50% |
| O=C(CNC(=O)NCc1ccoc1)NNC(=O)Nc1cccc(Cl)c1 | < 50% | < 50% |  |  |
| O=C(CC(O)CCc1ccc(O)c(O)c1)O[C@H]1Cc2cc(O)c(O)cc2O[C@H]1c1ccc(O)c(O)c1 (stereo partly specified) |  |  | 1.4 µM | IC50 [8]: 1 µM |
| O=C(O[C@@H]1Cc2c(O)cc(O)cc2O[C@@H]1c1cc(O)c(O)c(O)c1)c1cc(O)c(O)c(O)c1 | > 50% | > 50% |  | inhibition [4]: > 50% |
| OC[C@@H](O)[C@@H](O[C@H]1O[C@H](CO)[C@@H](O)[C@H](O)[C@H]1O)[C@H](O)[C@@H](O)CO |  |  |  | inhibition [2]: < 50%; inhibition [3]: < 50% |
| COC1/C=C/OC2(C)Oc3c(C)c(O)c4c(O)c(c(C=NN5C(C)CN(Cc6ccc([N+](=O)[O-])cc6)CC5C)c(O)c4c3C2=O)NC(=O)/C(C)=C\C=C\C(C)C(O)C(C)C(O)C(C)C(OC(C)=O)C1C (stereo unspecified) |  |  | 20.6 µM | IC50 [8]: 19.7 µM |
| Cc1[nH]n(-c2cccc(NC(=O)Nc3cccc(-n4[nH]c(C)c(/N=N/c5c(O)cc(S(=O)(=O)O)c6cc([N+](=O)[O-])ccc56)c4=O)c3)c2)c(=O)c1/N=N/c1c(O)cc(S(=O)(=O)O)c2cc([N+](=O)[O-])ccc12 | > 50% | > 50% |  | inhibition [4]: > 50% |
